ChEMBL document CHEMBL1811844, “Design, synthesis, and biological evaluation of triazolo-pyrimidine derivatives as novel inhibitors of hepatitis B virus surface antigen (HBsAg) secretion” (J Med Chem, 2011)

What was measured:
[1] = test system: Mus musculus; assay: Acute toxicity in CL57BL/6 mouse assessed as effect on hemoglobin at 25 mg/kg, iv administered as single dose after 24 hrs; format: organism-based; design: dose 25 mg/kg, route intravenous; settings: in vivo
Outline: (§1)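 Female C57BL/6 mice, four per group, randomized, each given one tail-vein injection of a 2 mg/mL solution in 1:1 NMP:Solutol HS15 diluted with saline; a vehicle-only group served as control. Mice were watched closely for the first hour and sacrificed at 24 h with necropsy. Whole blood was taken for complete blood counts on an automated haematology analyser.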

[2] = test system: Mus musculus; assay: Acute toxicity in CL57BL/6 mouse assessed as effect on eosinophils percent at 25 mg/kg, iv administered as single dose after 24 hrs; format: organism-based; design: dose 25 mg/kg, route intravenous; settings: in vivo; outline: as §1
[3] = test system: Mus musculus; assay: Acute toxicity in CL57BL/6 mouse assessed as effect on serum blood urea nitrogen level at 25 mg/kg, iv administered as single dose after 24 hrs; format: organism-based; design: dose 25 mg/kg, route intravenous; settings: in vivo
Outline: as §1, with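 “watched” for “watched closely”, “Serum” for “Whole blood”, “collected and run” for “taken for complete blood counts”, “chemistry and electrolyte” for “haematology”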

[4] = test system: Mus musculus; assay: Toxicity in HBV infected transgenic 1.3.32 mouse assessed as change in serum amylase level at 7.9 to 25 mg/kg, po qd for 14 days; format: organism-based; design: dose 7.9-25 mg/kg, route oral; settings: in vivo, 336 h
Outline: (§2)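 HBV-transgenic mice (strain 1.3.32), 10 per group, randomised; oral gavage once daily for 14 days at 25 or 7.9 mg/kg in NMP:Solutol HS15/saline vehicle; vehicle-only group. Weighed before the first dose and after 3 days; observed one hour after each dose. Tail-vein blood taken before dosing, at day 7 and at day 14 necropsy, each 3 h post-dose, for serum chemistry.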

[5] = test system: Mus musculus; assay: Toxicity in HBV infected transgenic 1.3.32 mouse assessed as morphological changes at 7.9 to 25 mg/kg, po qd for 14 days; format: organism-based; design: dose 7.9-25 mg/kg, route oral; settings: in vivo, 336 h; outline: as §2
[6] = test system: Mus musculus; assay: Acute toxicity in CL57BL/6 mouse assessed as effect on serum creatinine level at 25 mg/kg, iv administered as single dose after 24 hrs; format: organism-based; design: dose 25 mg/kg, route intravenous; settings: in vivo
Outline: as §1, with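 “watched” for “watched closely”, “Serum” for “Whole blood”, “collected and run” for “taken for complete blood counts”, “chemistry and electrolyte” for “haematology”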

[7] = test system: Mus musculus; assay: Toxicity in HBV infected transgenic 1.3.32 mouse assessed as change in serum creatinine level at 7.9 to 25 mg/kg, po qd for 14 days; format: organism-based; design: dose 7.9-25 mg/kg, route oral; settings: in vivo, 336 h; outline: as §2
[8] = test system: Hepatitis B virus; assay: Antiviral activity against wild-type Hepatitis B virus infected in human HepG2 cells assessed as inhibition of HBsAg secretion by ELISA; format: functional, organism-based
[9] = test system: Mus musculus; assay: Acute toxicity in CL57BL/6 mouse assessed as morbidity at 25 mg/kg, iv administered as single dose after 24 hrs; format: organism-based; design: dose 25 mg/kg, route intravenous; settings: in vivo
Outline: (§3)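 Female C57BL/6 mice, four per group, randomised; single tail-vein bolus in NMP:Solutol HS15 (1:1) diluted with saline to 2 mg/mL, injected within 10 min of preparation; vehicle-only group. Close observation for the first hour; sacrifice and necropsy at 24 h. Whole-blood complete blood counts and serum chemistry, including total bilirubin and total protein, were measured.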

[10] = test system: Mus musculus; assay: Acute toxicity in CL57BL/6 mouse assessed as reduction in neutrophils count at 25 mg/kg, iv administered as single dose after 24 hrs; format: organism-based; design: dose 25 mg/kg, route intravenous; settings: in vivo; outline: as §3
[11] = test system: Mus musculus; assay: Toxicity in HBV infected transgenic 1.3.32 mouse assessed as change in serum alkaline phosphatase level at 7.9 to 25 mg/kg, po qd for 14 days; format: organism-based; design: dose 7.9-25 mg/kg, route oral; settings: in vivo, 336 h; outline: as §2
[12] = test system: Mus musculus; assay: Toxicity in HBV infected transgenic 1.3.32 mouse assessed as change in serum albumin level at 7.9 to 25 mg/kg, po qd for 14 days; format: organism-based; design: dose 7.9-25 mg/kg, route oral; settings: in vivo, 336 h; outline: as §2
[13] = test system: Hepatitis B virus; assay: Antiviral activity against lamivudine/telbivudine-resistant Hepatitis B virus harboring polymerase M552I mutant in human HepG2 cells assessed as inhibition of HBsAg secretion by ELISA; format: functional, organism-based
[14] = test system: Hepatitis B virus; assay: Antiviral activity against lamivudine/telbivudine-resistant Hepatitis B virus harboring polymerase L528M and M552V mutant in human HepG2 cells assessed as inhibition of HBsAg secretion by ELISA; format: functional, organism-based
[15] = test system: Mus musculus; assay: Acute toxicity in CL57BL/6 mouse assessed as effect on basophils percent at 25 mg/kg, iv administered as single dose after 24 hrs; format: organism-based; design: dose 25 mg/kg, route intravenous; settings: in vivo; outline: as §1
[16] = test system: Mus musculus; assay: Acute toxicity in CL57BL/6 mouse assessed as effect on monocytes count at 25 mg/kg, iv administered as single dose after 24 hrs; format: organism-based; design: dose 25 mg/kg, route intravenous; settings: in vivo; outline: as §1
[17] = test system: Mus musculus; assay: Toxicity in HBV infected transgenic 1.3.32 mouse assessed as change in serum K+ level at 7.9 to 25 mg/kg, po qd for 14 days; format: organism-based; design: dose 7.9-25 mg/kg, route oral; settings: in vivo, 336 h; outline: as §2
[18] = test system: Mus musculus; assay: Toxicity in HBV infected transgenic 1.3.32 mouse assessed as change in serum glucose level at 7.9 to 25 mg/kg, po qd for 14 days; format: organism-based; design: dose 7.9-25 mg/kg, route oral; settings: in vivo, 336 h; outline: as §2
[19] = test system: Mus musculus; assay: Acute toxicity in CL57BL/6 mouse assessed as reduction in platelets count at 25 mg/kg, iv administered as single dose after 24 hrs; format: organism-based; design: dose 25 mg/kg, route intravenous; settings: in vivo; outline: as §3
[20] = test system: Rattus norvegicus; assay: Cmax in fasted Sprague-Dawley rat plasma at 25 mg/kg, po after 6 hrs by LC/MS/MS analysis; format: ADME, organism-based; design: dose 25 mg/kg, route oral; settings: in vivo
Outline: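 Male rats, 3 per treatment, fitted with jugular vein cannulae two days before dosing and fasted 12 h (water allowed). Compound given by gavage at 25 mg/kg, formulated at 2 mg/mL in 1:1 NMP:Solutol HS15 diluted with saline. Blood taken predose and at 5, 15, 30 min, 1, 3 and 6 h. Plasma quantified by LC/MS against an 8-point standard curve; Cmax calculated by standard methods.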

[21] = test system: Mus musculus; assay: Toxicity in HBV infected transgenic 1.3.32 mouse assessed as elevation in serum alanine aminotransferase level at 7.9 to 25 mg/kg, po qd for 14 days; format: organism-based; design: dose 7.9-25 mg/kg, route oral; settings: in vivo, 336 h; outline: as §2
[22] = test system: Mus musculus; assay: Toxicity in HBV infected transgenic 1.3.32 mouse assessed as weight loss at 7.9 to 25 mg/kg, po qd for 14 days; format: organism-based; design: dose 7.9-25 mg/kg, route oral; settings: in vivo, 336 h; outline: as §2
[23] = test system: Mus musculus; assay: Acute toxicity in CL57BL/6 mouse assessed as mortality at 25 mg/kg, iv administered as single dose after 24 hrs; format: organism-based; design: dose 25 mg/kg, route intravenous; settings: in vivo; outline: as §3
[24] = test system: Rattus norvegicus; assay: Half life in fasted Sprague-Dawley rat plasma at 5 mg/kg, iv by LC/MS/MS analysis; format: ADME, organism-based; design: dose 5 mg/kg, route intravenous; settings: in vivo
Outline: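 Male Sprague-Dawley rats, 3 per treatment, carried jugular cannulae and were fasted 12 h with water. Compound was formulated at 2 mg/mL in 1:1 NMP:Solutol HS15 diluted with saline. Dosing was 5 mg/kg iv or 25 mg/kg oral gavage. Blood was drawn predose and at 5, 15, 30 min, 1, 3 and 6 h. Plasma was quantified by LC-MS/MS against an 8-point standard curve.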

[25] = test system: Mus musculus; assay: Toxicity in HBV infected transgenic 1.3.32 mouse assessed as change in serum globulin level at 7.9 to 25 mg/kg, po qd for 14 days; format: organism-based; design: dose 7.9-25 mg/kg, route oral; settings: in vivo, 336 h; outline: as §2
[26] = test system: Hepatitis B virus; assay: Antiviral activity against entecavir-resistant Hepatitis B virus harboring polymerase L528M, M552V, T532G and S550I mutant in human HepG2 cells assessed as inhibition of HBsAg secretion by ELISA; format: functional, organism-based
[27] = test system: Mus musculus; assay: Acute toxicity in CL57BL/6 mouse assessed as effect on serum amylase level at 25 mg/kg, iv administered as single dose after 24 hrs; format: organism-based; design: dose 25 mg/kg, route intravenous; settings: in vivo
Outline: as §1, with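 “watched” for “watched closely”, “Serum” for “Whole blood”, “collected and run” for “taken for complete blood counts”, “chemistry and electrolyte” for “haematology”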

[28] = test system: Hepatitis B virus; assay: Antiviral activity against adefovir-resistant Hepatitis B virus harboring polymerase A529V mutant in human HepG2 cells assessed as inhibition of HBsAg secretion by ELISA; format: functional, organism-based
[29] = test system: Mus musculus; assay: Acute toxicity in CL57BL/6 mouse assessed as effect on serum glucose level at 25 mg/kg, iv administered as single dose after 24 hrs; format: organism-based; design: dose 25 mg/kg, route intravenous; settings: in vivo
Outline: as §1, with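 “watched” for “watched closely”, “Serum” for “Whole blood”, “collected and run” for “taken for complete blood counts”, “chemistry and electrolyte” for “haematology”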

[30] = test system: Mus musculus; assay: Toxicity in HBV infected transgenic 1.3.32 mouse assessed as change in blood urea nitrogen level at 7.9 to 25 mg/kg, po qd for 14 days; format: organism-based; design: dose 7.9-25 mg/kg, route oral; settings: in vivo, 336 h; outline: as §2
[31] = test system: Mus musculus; assay: Toxicity in HBV infected transgenic 1.3.32 mouse assessed as elevation in serum Na+ level at 7.9 to 25 mg/kg, po qd for 14 days; format: organism-based; design: dose 7.9-25 mg/kg, route oral; settings: in vivo, 336 h; outline: as §2

Fc1cccc(Cl)c1C1CC(c2ccc(Cl)cc2)Nc2ncnn21 (racemic)
2437 ng/mL: Cmax [20]
Non-toxic: Activity [1] | Activity [2] | Activity [3] | Activity [4] | Activity [5] | Activity [6] | Activity [7] | Activity [9] | Activity [11] | Activity [12] | Activity [15] | Activity [16] | Activity [17] | Activity [18] | Activity [22] | Activity [23] | Activity [25] | Activity [27] | Activity [29] | Activity [30]
10.3 µM: EC50 [14]
Toxic: Activity [10] | Activity [19] | Activity [21] | Activity [31]
8.4 µM: EC50 [8]
5.8 µM: EC50 [28]
9.1 µM: EC50 [13]
8.3 µM: EC50 [26]
2.17 h: t1/2 [24]
